Laboratory results taken from ChEMBL document CHEMBL3244186, “Synthesis and evaluation of the thiosemicarbazone, dithiocarbazonate, and 2'-pyrazinylhydrazone of pyrazinecarboxaldehyde as agents for the treatment of iron overload” (J Med Chem, 1979).
Each block holds one molecule with its values, some of them ahead of it.

Legend:
Mus musculus [1] = test: Iron chelating activity in iron-overloaded BDF1 mouse assessed as iron level in liver at 50 mg/kg, ip treated from day 8 to 13 after erythrocyte suspension injection on day 1, 3 and 5 by atomic absorption spectroscopic analysis; assay type: functional; details: route intraperitoneal
Method in brief: (§1)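 Iron-loaded male BDF1 mice (10 per group) given ip drug in EtOH/Tween 80/saline vehicle daily on days 8-13. On day 15, under Et2O, mice were exsanguinated. Organs were washed, frozen, thawed, weighed and homogenized in 0.014 M NaCl made with iron-free water; supernatant iron was measured by AAS, as μg/mouse. Mean ± SD; t test versus iron-loaded vehicle control.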

[2] = Iron chelating activity assessed as removal of [59]-Fe from [59]-Fe-labeled transferrin at 1 mM measured per hr by spectrometric analysis; assay type: physicochemical; details: 1000 µM
Method in brief: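 About 10^6 cpm of 59Fe-labeled transferrin in 1.0 mL of 0.1 M Hepes (pH 7.00), inside a dialysis sack, dialyzed at room temperature against 25.0 mL of 1.00 mM ligand in the same buffer. Dialysate aliquots of 1.00 mL taken at intervals were gamma-counted (800-1400 keV window). Initial release rates were derived from these counts.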

[3] = Binding affinity to FeSO4 assessed as stability constant at pH 7.4 after 1 hr; assay type: physicochemical; details: pH 7.4, 1 h
Method in brief: (§2)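 Continuous-variation (Job) method: iron and ligand solutions diluted after 1 h to 10.00 mL with 50 mM barbital buffer (pH 7.4), all containing 0.100 M KNO3. Visible absorbance at λmax was read at several times to confirm equilibrium. Absorbance was plotted against metal/(metal + ligand) to give the stoichiometry and minimum stability constant.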

Mus musculus [4] = test: Iron chelating activity in iron-overloaded BDF1 mouse assessed as transferrin saturation at 50 mg/kg, ip treated from day 8 to 13 after erythrocyte suspension injection on day 1, 3 and 5 relative to control; assay type: functional; details: route intraperitoneal
Method in brief: (§3)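 Iron-loaded male BDF1 mice (10 per group) received ip drug daily on days 8-13, with non-loaded and iron-loaded vehicle-treated control groups. On day 15, blood collected by cardiac puncture under Et2O was pooled per group. Percent transferrin saturation was measured with a standard hematologic kit.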

Mus musculus [5] = test: Iron chelating activity in iron-overloaded BDF1 mouse assessed as iron level in spleen at 100 mg/kg, ip treated from day 8 to 13 after erythrocyte suspension injection on day 1, 3 and 5 by atomic absorption spectroscopic analysis; assay type: functional; details: route intraperitoneal; method in brief: as §1
[6] = Iron chelating activity assessed as removal of iron from ferritin after 20 hrs by atomic absorption spectrophotometric analysis; assay type: physicochemical
Method in brief: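 Ferritin holding 1.34 mg total Fe was dialyzed at room temperature against 25.0 mL of 1.00 mM ligand solution. Iron in the dialysate was measured by atomic absorption spectroscopy at 20 h.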

Mus musculus [7] = test: Iron chelating activity in iron-overloaded BDF1 mouse assessed as transferrin saturation at 100 mg/kg, ip treated from day 8 to 13 after erythrocyte suspension injection on day 1, 3 and 5 relative to control; assay type: functional; details: route intraperitoneal; method in brief: as §3
Mus musculus [8] = test: Iron chelating activity in iron-overloaded BDF1 mouse assessed as iron level in lung at 100 mg/kg, ip treated from day 8 to 13 after erythrocyte suspension injection on day 1, 3 and 5 by atomic absorption spectroscopic analysis; assay type: functional; details: route intraperitoneal; method in brief: as §1
Mus musculus [9] = test: Iron chelating activity in iron-overloaded BDF1 mouse assessed as iron level in heart at 50 mg/kg, ip treated from day 8 to 13 after erythrocyte suspension injection on day 1, 3 and 5 by atomic absorption spectroscopic analysis; assay type: functional; details: route intraperitoneal; method in brief: as §1
Mus musculus [10] = test: Iron chelating activity in iron-overloaded BDF1 mouse assessed as iron level in spleen at 50 mg/kg, ip treated from day 8 to 13 after erythrocyte suspension injection on day 1, 3 and 5 by atomic absorption spectroscopic analysis; assay type: functional; details: route intraperitoneal; method in brief: as §1
Mus musculus [11] = test: Iron chelating activity in iron-overloaded BDF1 mouse assessed as iron level in liver at 100 mg/kg, ip treated from day 8 to 13 after erythrocyte suspension injection on day 1, 3 and 5 by atomic absorption spectroscopic analysis; assay type: functional; details: route intraperitoneal; method in brief: as §1
Mus musculus [12] = test: Iron chelating activity in iron-overloaded BDF1 mouse assessed as daily urinary iron level at 100 mg/kg, ip treated from day 8 to 13 after erythrocyte suspension injection on day 1, 3 and 5 by atomic absorption spectroscopic analysis; assay type: functional, Urine; details: route intraperitoneal
Mus musculus [13] = test: Iron chelating activity in iron-overloaded BDF1 mouse assessed as iron level in heart at 100 mg/kg, ip treated from day 8 to 13 after erythrocyte suspension injection on day 1, 3 and 5 by atomic absorption spectroscopic analysis; assay type: functional; details: route intraperitoneal; method in brief: as §1
Mus musculus [14] = test: Iron chelating activity in iron-overloaded BDF1 mouse assessed as iron level in lung at 50 mg/kg, ip treated from day 8 to 13 after erythrocyte suspension injection on day 1, 3 and 5 by atomic absorption spectroscopic analysis; assay type: functional; details: route intraperitoneal; method in brief: as §1
Mus musculus [15] = test: Iron chelating activity in iron-overloaded BDF1 mouse assessed as daily urinary iron level at 50 mg/kg, ip treated from day 8 to 13 after erythrocyte suspension injection on day 1, 3 and 5 by atomic absorption spectroscopic analysis; assay type: functional, Urine; details: route intraperitoneal
[16] = Binding affinity to Fe(NO3)3 assessed as stability constant at pH 7.4 after 1 hr; assay type: physicochemical; details: pH 7.4, 1 h; method in brief: as §2
Mus musculus [17] = test: Iron chelating activity in iron-overloaded BDF1 mouse assessed as iron level in spleen at 125 mg/kg, ip treated from day 8 to 13 after erythrocyte suspension injection on day 1, 3 and 5 by atomic absorption spectroscopic analysis; assay type: functional; details: route intraperitoneal; method in brief: as §1
[18] = Binding affinity to Fe(NO3)3 assessed as stability constant; assay type: physicochemical
Method in brief: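 Minimum stability constant and stoichiometry were found by continuous variation (Job plot). Metal and ligand solutions stood 1 h and were then diluted with 50 mM barbital buffer (pH 7.4) containing 0.100 M KNO3. Visible absorbance at λmax was read at several times to confirm equilibrium. Absorbance was plotted against metal/(metal + ligand).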

Mus musculus [19] = test: Iron chelating activity in iron-overloaded BDF1 mouse assessed as transferrin saturation at 125 mg/kg, ip treated from day 8 to 13 after erythrocyte suspension injection on day 1, 3 and 5 relative to control; assay type: functional; details: route intraperitoneal; method in brief: as §3
Mus musculus [20] = test: Iron chelating activity in iron-overloaded BDF1 mouse assessed as iron level in lung at 125 mg/kg, ip treated from day 8 to 13 after erythrocyte suspension injection on day 1, 3 and 5 by atomic absorption spectroscopic analysis; assay type: functional; details: route intraperitoneal; method in brief: as §1
Mus musculus [21] = test: Iron chelating activity in iron-overloaded BDF1 mouse assessed as iron level in heart at 125 mg/kg, ip treated from day 8 to 13 after erythrocyte suspension injection on day 1, 3 and 5 by atomic absorption spectroscopic analysis; assay type: functional; details: route intraperitoneal; method in brief: as §1
Mus musculus [22] = test: Iron chelating activity in iron-overloaded BDF1 mouse assessed as daily urinary iron level at 125 mg/kg, ip treated from day 8 to 13 after erythrocyte suspension injection on day 1, 3 and 5 by atomic absorption spectroscopic analysis; assay type: functional, Urine; details: route intraperitoneal
Mus musculus [23] = test: Iron chelating activity in iron-overloaded BDF1 mouse assessed as iron level in liver at 125 mg/kg, ip treated from day 8 to 13 after erythrocyte suspension injection on day 1, 3 and 5 by atomic absorption spectroscopic analysis; assay type: functional; details: route intraperitoneal; method in brief: as §1

Activity [2]: 0.1%
Activity [3]: 16.4
Activity [6]: < 1 µM
Activity [16]: > 27
Compound: C(=N\Nc1cnccn1)/c1cnccn1
Activity (Mus musculus [1]): 174 µg
Activity (Mus musculus [4]): 44%
Activity (Mus musculus [5]): 14.9 µg
Activity (Mus musculus [7]): 38%
Activity (Mus musculus [8]): 12.8 µg
Activity (Mus musculus [9]): 7.4 µg
Activity (Mus musculus [10]): 16.4 µg
Activity (Mus musculus [11]): 164 µg
Activity (Mus musculus [12]): 4.9 µg
Activity (Mus musculus [13]): 7.6 µg
Activity (Mus musculus [14]): 14.6 µg
Activity (Mus musculus [15]): 3.4 µg

Activity [18]: 30.6
Activity [2]: 1%
Activity [6]: 25.2 µM
Compound: CC(=O)N(O)CCCCCNC(=O)CCC(=O)N(O)CCCCCNC(=O)CCC(=O)N(O)CCCCCN [DEFEROXAMINE]
Activity (Mus musculus [17]): 19.2 µg
Activity (Mus musculus [19]): 75%
Activity (Mus musculus [20]): 16.4 µg
Activity (Mus musculus [21]): 9.4 µg
Activity (Mus musculus [22]): 3 µg
Activity (Mus musculus [23]): 132 µg

Compound: O=c1cccccc1O [TROPOLONE]
Activity [18]: 10.5
Activity [2]: 19.7%
Activity [6]: 4.1 µM
